Laboratory results published in ChEMBL document CHEMBL1156265, “Furo[2,3-b]pyridine-based cannabinoid-1 receptor inverse agonists: synthesis and biological evaluation. Part 1” (Bioorg Med Chem Lett, 2010).

Experiments:
Assay type in all cases: functional
Rattus norvegicus [1] = test: Reduction of body weight in rat at 1 mg/kg, po after 13 days relative to control; set-up: scale not given: the % may be the effect or the level left
How it was run: (§1)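 Chronic study in diet-induced obese rats with daily oral dosing at 1 mg/kg (for some compounds 0.1 and 0.3 mg/kg as well). Body weight change and cumulative food intake suppression were measured relative to vehicle. The 14-day study ended 18 h after the day-14 dose; one study ended on day 13.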

Rattus norvegicus [2] = test: Suppression of cumulative food intake in rat at 1 mg/kg, po after 13 days relative to control; how it was run: as §1
Rattus norvegicus [3] = test: Reduction of body weight in DIO rat assessed as weight change at 1 mg/kg, po daily measured 18 hrs post dose on day 13; set-up: scale not given: the % may be the effect or the level left; how it was run: as §1

Work on `C[C@H](NC(=O)C(C)(C)Oc1ccc(C(F)(F)F)cn1)[C@@H](Cc1ccc(Cl)cc1)c1cccc(C#N)c1` [TARANABANT] yielded an Activity (Rattus norvegicus [1]) of 6%, an Activity (Rattus norvegicus [2]) of 21% and an Activity (Rattus norvegicus [3]) of 6%.
